The structures appear in SMILES notation.

Test [1] relates to CLK-mediated phosphorylation of SRSF1, SRSF4, SRSF5, SRSF6 in rTDSCs and hMSCs. Put plainly: Western blot of phospho-SRSFs. Type of test: cell-based, human, rat. An outline of the steps:
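rTDSCs treated with test compound or DMSO for 24 h at 37°C, 5% CO2. Total protein extracted in RIPA buffer. Phospho-SRSF levels detected by Western blot with specific primary and secondary antibodies.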
In general terms: A western blot detects proteins with antibodies after separation by electrophoresis.

A further test deals with hMSCs and rTDSCs. Briefly: Tenocyte differentiation, immunostaining for tenocyte markers. The class given is cell-based, human, rat. An outline of the steps: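 Cells incubated at 37°C, 5% CO2 with test compound across a dose range or DMSO; rTDSCs treated 4 days (representative images at 1.5 μM). Fixed and immunostained for SCXA, TNMD, TNC, MKX, THBS4 and type I/III collagens; secondary antibody alone as negative control; BMP + FGF as positive control. High-content imaging; percent of total cells marker-positive; n = 4, mean ± SD.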

Consider `COc1ccc2c(c1)[nH]c1c(C)nccc12` [harmine], for which the “CLK-mediated phosphorylation of SRSF1, SRSF4, SRSF5 and SRSF6” value in test [1] was “no effects”. Besides, the “Potency in promoting tenocyte differentiation relative to SM04755” value in the test on hMSCs and rTDSCs is given as “less potent than SM04755”.

(Values after paper PMC8451793 (Journal of Orthopaedic Research, 2020).)
